According to ChEMBL document CHEMBL1145431, “Improved anti-osteoporosis potency and reduced endometrial membrane hyperplasia during hormone replacement therapy with estrogen-RGD peptide conjugates” (2007):
Where a SMILES comes first, the peptide text is derived from it. The star is where a group is joined. X1 = C[C@]12CC[C@@H]3c4ccc(OCC(=O)*)cc4CC[C@H]3[C@@H]1CCC2O

How the values were obtained:
Mus musculus [1] = assay: Effect on serum calcium level in ovariectomized mouse at 0.1103 mmol/kg, ip once daily for 4 weeks; assay type: functional
Summary of the method: (§1)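 OVX Kuiming mice dosed i.p. daily for 4 weeks in 0.5% CMC. Blood taken retro-orbitally on the day after the last dose, stood 30 min, spun at 3000 g for 20 min, serum stored at -20 °C. Calcium by o-methylphenolphthalein complexone, phosphorus by molybdenum blue, ALP by activity with disodium phenylphosphate substrate.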

Mus musculus [2] = assay: Effect on serum ALP level in mouse at 0.055 mmol/kg, ip; assay type: functional
Summary of the method: (§2)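 Dose-response in OVX Kuiming mice, i.p. daily for 4 weeks in 0.5% CMC at 11.03, 55.15 or 110.3 × 10-3 mmol/kg. Serum from retro-orbital blood (3000 g, 20 min). Calcium by o-methylphenolphthalein complexone, phosphorus by molybdenum blue, ALP by activity on disodium phenylphosphate. n = 12, ANOVA.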

Mus musculus [3] = assay: Effect on calcium level in ovariectomized mouse at 0.1103 mmol/kg, ip once daily for 4 weeks; assay type: functional
Summary of the method: (§3)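 Female Kuiming mice (7 weeks, 30.7 ± 3.1 g) ovariectomized, sham group abdominorotomy. From day 5, i.p. once daily for 4 weeks at 110.3 × 10-3 mmol/kg in 0.5% CMC. Left femur cleaned, length measured, defatted in chloroform-methanol (2:1, 2 × 3 h), dried 120 °C 6 h for dry weight, ashed 800 °C 8 h. Mineral content = ash/dry weight. Ash dissolved in 6 N HCl and diluted. Ca by o-methylphenolphthalein complexone, P by molybdenum blue. Lungs and livers weighed directly.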

Mus musculus [4] = assay: Effect on serum ALP level in mouse at 0.1103 mmol/kg, ip; assay type: functional; summary of the method: as §1
Mus musculus [5] = assay: Effect on phosphorus level in mouse at 0.110 mmol/kg, po; assay type: functional
Summary of the method: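 Female Kuiming mice (7 weeks old, 30.7 ± 3.1 g) under abdominal OVX, sham group abdominorotomy only. From day 5 after surgery, dosed orally once daily for 4 weeks at 110.3 × 10-3 mmol/kg in 0.5% CMC (0.2 mL), vehicle group CMC alone. Blood drawn retro-orbitally, then left femur and organs removed under pentobarbital (40.0 mg/kg, i.p.).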

Mus musculus [6] = assay: Effect on dry weight of femurs in ovariectomized mouse at 0.1103 mmol/kg, ip once daily for 4 weeks; assay type: functional, Femur; summary of the method: as §3
Mus musculus [7] = assay: Effect on femur ash weight in ovariectomized mouse at 0.1103 mmol/kg, ip once daily for 4 weeks; assay type: functional; summary of the method: as §3
Mus musculus [8] = assay: Effect on spleen weight in mouse at 0.055 mmol/kg, ip; assay type: functional
Summary of the method: (§4)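 Dose-response in OVX Kuiming mice, i.p. daily for 4 weeks in 0.5% CMC at 11.03, 55.15 or 110.3 × 10-3 mmol/kg. Left femur: length, then defatting, drying at 120 °C for 6 h (dry weight), ashing at 800 °C for 8 h. Ash/dry ratio gives mineral content. Ash Ca and P measured colorimetrically. Liver, lung and spleen weighed directly. n = 12, ANOVA.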

Mus musculus [9] = assay: Effect on serum phosphorous level in mouse at […] mmol/kg, ip; assay type: functional; summary of the method: as §1
Mus musculus [10] = assay: Effect on spleen weight in ovariectomized mouse at 0.1103 mmol/kg, ip once daily for 4 weeks; assay type: functional
Summary of the method: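 Female Kuiming mice (7 weeks old, 30.7 ± 3.1 g), abdominal OVX under pentobarbital (40.0 mg/kg i.p.). From day 5 after surgery, i.p. injection once daily for 4 weeks, compound in aqueous 0.5% CMC prepared just before use. The day after the last dose, mice were anesthetized and killed, and lungs, livers, spleens and uteri were removed and weighed directly. n = 12, ANOVA, p < 0.05.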

Mus musculus [11] = assay: Effect on phosphorous level in mouse femur at 0.055 mmol/kg, ip; assay type: functional; summary of the method: as §4
Mus musculus [12] = assay: Effect on uterus weight in mouse at 0.011 mmol/kg, ip; assay type: functional
Summary of the method: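 Dose study in abdominally ovariectomized female Kuiming mice (30.7 ± 3.1 g). Daily i.p. dosing in aqueous 0.5% CMC from day 5 after surgery for 4 weeks, at 110.3, 55.15 or 11.03 × 10-3 mmol/kg. Liver, lung, spleen and uterus were removed after pentobarbital euthanasia and weighed. n = 12, ANOVA, p < 0.05.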

Mus musculus [13] = assay: Effect on dry weight of femurs in recipient mouse at 0.055 mmol/kg, ip; assay type: functional, Femur; summary of the method: as §4
Mus musculus [14] = assay: Effect on serum phosphorus level in ovariectomized mouse at 0.1103 mmol/kg, ip once daily for 4 weeks; assay type: functional; summary of the method: as §1
Mus musculus [15] = assay: Effect on phosphorous level in mouse femur at 0.011 mmol/kg, ip; assay type: functional; details: in the assay text read “0.11 mmol/kg” for “0.011 mmol/kg”; summary of the method: as §4
Mus musculus [16] = assay: Effect on serum calcium level in mouse at 0.055 mmol/kg, ip; assay type: functional; summary of the method: as §2
Mus musculus [17] = assay: Effect on calcium level in mouse femur at 0.055 mmol/kg, ip; assay type: functional; summary of the method: as §4
Mus musculus [18] = assay: Increase in body weight in ovariectomized mouse at 0.1103 mmol/kg, ip once daily for 4 weeks; assay type: functional
Summary of the method: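 Female Kuiming mice (30.7 ± 3.1 g) underwent abdominal OVX; the sham group had abdominorotomy only. From day 5 after surgery, i.p. dosing once daily for 4 weeks at 110.3 × 10-3 mmol/kg in aqueous 0.5% CMC. Body weight was recorded on the day of the last administration.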

SMILES | Activity (Mus musculus [1]) [mmol/L] | Activity (Mus musculus [2]) [U/L] | Activity (Mus musculus [3]) [%] | Activity (Mus musculus [4]) [U/L] | Activity (Mus musculus [5]) [%] | Activity (Mus musculus [6]) [mg] | Activity (Mus musculus [7]) [mg] | Activity (Mus musculus [8]) [mg] | Activity (Mus musculus [9]) [mmol/L] | Activity (Mus musculus [10]) [mg] | Activity (Mus musculus [11]) [%] | Activity (Mus musculus [12]) [mg] | Activity (Mus musculus [13]) [mg] | Activity (Mus musculus [14]) [mmol/L] | Activity (Mus musculus [15]) [%] | Activity (Mus musculus [16]) [mmol/L] | Activity (Mus musculus [17]) [%] | Activity (Mus musculus [18]) [g]
C[C@]12CC[C@@H]3c4ccc(OCC(=O)N[C@@H](CCCNC(=N)N)C(=O)NCC(=O)N[C@@H](CC(=O)O)C(=O)N[C@@H](Cc5ccccc5)C(=O)O)cc4CC[C@H]3[C@@H]1CCC2O (some centres not stated) (X1-RGDF-OH) | 2.005 | 33.746 | 56.69 | 31.5 | 25.532 | 64.2 | 35.8 | 123 | 1.605 | 131 | 24.845 | 60.6 | 53.9 | 1.605 | 25.46 | 2.04 | 54.493 | 33.1
C[C@]12CC[C@@H]3c4ccc(OCC(=O)N[C@@H](CCCNC(=N)N)C(=O)NCC(=O)N[C@@H](CC(=O)O)C(=O)N[C@@H](CO)C(=O)O)cc4CC[C@H]3[C@@H]1CCC2O (some centres not stated) (X1-RGDS-OH) | 2.004 | 33.616 | 54.885 | 31.4 | 24.994 | 63.4 | 37 | 136 | 1.599 | 124 | 24.274 | 52.8 | 56.3 | 1.599 |  | 2.047 | 52.1 | 35.2
CC(C)[C@H](NC(=O)[C@H](CC(=O)O)NC(=O)CNC(=O)[C@H](CCCNC(=N)N)NC(=O)COc1ccc2c(c1)CC[C@@H]1[C@@H]2CC[C@]2(C)C(O)CC[C@@H]12)C(=O)O (some centres not stated) (X1-RGDV-OH) | 2.003 | 32.786 | 58.35 | 30.5 | 24.997 | 63.7 | 40 | 140 | 1.6 | 132 | 24.315 | 55.7 | 57.5 | 1.6 |  | 2.084 | 57.13 | 35.2
